Experimental data from ChEMBL document CHEMBL1137238, “The synthesis and SAR of 2-amino-pyrrolo[2,3-d]pyrimidines: a new class of Aurora-A kinase inhibitors” (Bioorg Med Chem Lett, 2006).
pIC50: −log10 of the molar value.

Assays:
[1] = molecular target: T1, Cyclin-dependent kinase 4 (Homo sapiens, UniProt P11802); experiment: Inhibition of retinoblastoma phosphorylation by CDK4; format: functional
Outline: (§1)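 Purified CDK4 incubated with compounds and retinoblastoma protein substrate in 100 mM Hepes pH 7.5, 75 mM NaCl, 2 mM DTT, 10 mM MgCl2, 30 μM ATP. Stopped after 35 min. Rb phosphorylation at Ser795 measured colorimetrically with a phospho-specific antibody.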

[2] = molecular target: Proto-oncogene tyrosine-protein kinase Src (Homo sapiens, UniProt P12931); experiment: Inhibition of c-src
[3] = molecular target: Cyclin-dependent kinase 1 (Homo sapiens, UniProt P06493); experiment: Inhibition of CDK1
[4] = molecular target: Cyclin-dependent kinase 7 (Homo sapiens, UniProt P50613); experiment: Inhibition of CDK7
[5] = molecular target: T1, Cyclin-dependent kinase 4; experiment: Inhibition of CDK4; outline: as §1
Insulin receptor = Insulin receptor (Homo sapiens, UniProt P06213); experiment: Inhibition of IRK
[6] = molecular target: BDNF/NT-3 growth factors receptor (Homo sapiens, UniProt Q16620); experiment: Inhibition of TrkB
[7] = molecular target: Vascular endothelial growth factor receptor (Homo sapiens, UniProt P17948+P35916+P35968); experiment: Inhibition of VEGFR; format: protein assay
[8] = molecular target: Platelet-derived growth factor receptor (Homo sapiens, UniProt P09619+P16234); experiment: Inhibition of PDGFR; format: protein-complex assay
[9] = molecular target: Aurora kinase A (Mus musculus) (UniProt P97477); experiment: Inhibition of Aurora-A
Aurora kinase A (Mus musculus), sequence (P97477 whole entry, looked up): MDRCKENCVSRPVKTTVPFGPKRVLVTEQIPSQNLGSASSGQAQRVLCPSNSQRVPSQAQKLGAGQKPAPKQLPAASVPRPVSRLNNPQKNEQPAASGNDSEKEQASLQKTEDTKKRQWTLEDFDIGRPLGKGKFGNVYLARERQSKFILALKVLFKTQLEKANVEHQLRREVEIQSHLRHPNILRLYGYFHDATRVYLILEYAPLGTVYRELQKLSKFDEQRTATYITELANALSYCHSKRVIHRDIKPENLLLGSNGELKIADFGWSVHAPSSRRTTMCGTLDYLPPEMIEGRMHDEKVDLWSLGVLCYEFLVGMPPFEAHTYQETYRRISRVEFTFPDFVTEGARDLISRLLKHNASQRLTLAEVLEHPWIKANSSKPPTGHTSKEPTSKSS

T1 sequence (P11802 whole entry): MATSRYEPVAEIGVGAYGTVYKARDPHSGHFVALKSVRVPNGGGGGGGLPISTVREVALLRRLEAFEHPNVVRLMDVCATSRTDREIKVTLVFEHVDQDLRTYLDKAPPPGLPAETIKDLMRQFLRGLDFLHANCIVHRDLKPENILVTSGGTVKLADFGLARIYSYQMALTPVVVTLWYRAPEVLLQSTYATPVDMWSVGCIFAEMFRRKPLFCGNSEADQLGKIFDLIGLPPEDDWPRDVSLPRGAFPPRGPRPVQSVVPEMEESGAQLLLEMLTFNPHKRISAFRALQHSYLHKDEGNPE
Proto-oncogene tyrosine-protein kinase Src, sequence (P12931 2-536 limits assumed): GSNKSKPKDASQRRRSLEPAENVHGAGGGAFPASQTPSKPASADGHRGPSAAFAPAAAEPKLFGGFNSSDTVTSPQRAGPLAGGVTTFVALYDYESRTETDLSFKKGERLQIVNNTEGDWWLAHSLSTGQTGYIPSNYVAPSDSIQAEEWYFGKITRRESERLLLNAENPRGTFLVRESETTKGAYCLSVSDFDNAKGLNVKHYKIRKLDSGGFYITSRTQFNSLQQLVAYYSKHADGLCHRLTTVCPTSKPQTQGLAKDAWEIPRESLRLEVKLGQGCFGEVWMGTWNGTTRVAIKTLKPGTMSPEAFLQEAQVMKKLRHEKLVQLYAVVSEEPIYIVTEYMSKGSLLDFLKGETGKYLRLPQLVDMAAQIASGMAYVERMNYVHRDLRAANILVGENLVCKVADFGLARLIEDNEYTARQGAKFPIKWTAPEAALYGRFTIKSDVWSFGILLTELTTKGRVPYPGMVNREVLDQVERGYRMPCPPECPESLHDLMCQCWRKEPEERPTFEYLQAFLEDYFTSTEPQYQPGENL
Cyclin-dependent kinase 1, sequence (P06493 whole entry): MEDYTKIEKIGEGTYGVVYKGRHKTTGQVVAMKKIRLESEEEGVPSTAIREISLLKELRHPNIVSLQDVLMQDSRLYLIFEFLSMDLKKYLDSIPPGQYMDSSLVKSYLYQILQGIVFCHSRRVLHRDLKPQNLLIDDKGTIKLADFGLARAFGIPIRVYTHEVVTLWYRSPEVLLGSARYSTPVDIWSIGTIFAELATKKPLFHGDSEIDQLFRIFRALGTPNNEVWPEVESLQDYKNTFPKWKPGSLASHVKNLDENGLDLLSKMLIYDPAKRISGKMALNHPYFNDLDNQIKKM
BDNF/NT-3 growth factors receptor, sequence (Q16620 whole entry): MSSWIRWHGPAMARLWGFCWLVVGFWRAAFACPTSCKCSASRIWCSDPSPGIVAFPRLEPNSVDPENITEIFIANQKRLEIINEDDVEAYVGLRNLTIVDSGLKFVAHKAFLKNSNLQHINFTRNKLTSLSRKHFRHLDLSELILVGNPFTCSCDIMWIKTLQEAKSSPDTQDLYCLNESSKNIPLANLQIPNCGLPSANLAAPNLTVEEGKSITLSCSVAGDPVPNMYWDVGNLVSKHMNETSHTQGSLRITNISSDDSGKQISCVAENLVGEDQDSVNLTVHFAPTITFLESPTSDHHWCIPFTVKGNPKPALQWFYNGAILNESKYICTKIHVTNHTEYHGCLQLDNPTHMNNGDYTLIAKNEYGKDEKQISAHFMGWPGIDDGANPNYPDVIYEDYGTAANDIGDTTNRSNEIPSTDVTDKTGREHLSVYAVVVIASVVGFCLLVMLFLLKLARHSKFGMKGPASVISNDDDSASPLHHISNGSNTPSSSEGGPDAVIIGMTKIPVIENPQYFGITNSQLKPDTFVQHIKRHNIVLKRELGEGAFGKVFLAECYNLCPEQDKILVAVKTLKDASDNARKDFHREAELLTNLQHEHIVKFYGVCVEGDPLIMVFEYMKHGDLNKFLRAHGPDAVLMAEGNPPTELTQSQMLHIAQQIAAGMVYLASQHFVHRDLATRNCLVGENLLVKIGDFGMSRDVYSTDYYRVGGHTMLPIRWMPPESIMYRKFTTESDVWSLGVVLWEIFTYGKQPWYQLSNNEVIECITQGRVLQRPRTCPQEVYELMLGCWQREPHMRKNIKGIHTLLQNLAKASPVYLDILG
Cyclin-dependent kinase 7, sequence (P50613 whole entry): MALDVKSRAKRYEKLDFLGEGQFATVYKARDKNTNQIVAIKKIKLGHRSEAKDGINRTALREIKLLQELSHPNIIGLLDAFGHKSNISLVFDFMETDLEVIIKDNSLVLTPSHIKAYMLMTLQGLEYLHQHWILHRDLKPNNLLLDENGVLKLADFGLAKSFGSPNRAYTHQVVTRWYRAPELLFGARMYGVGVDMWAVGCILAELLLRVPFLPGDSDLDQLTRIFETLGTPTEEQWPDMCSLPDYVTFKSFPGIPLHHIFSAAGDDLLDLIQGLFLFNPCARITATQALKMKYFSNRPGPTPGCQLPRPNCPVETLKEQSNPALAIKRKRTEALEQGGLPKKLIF
Insulin receptor, sequence (P06213 28-758 limits assumed): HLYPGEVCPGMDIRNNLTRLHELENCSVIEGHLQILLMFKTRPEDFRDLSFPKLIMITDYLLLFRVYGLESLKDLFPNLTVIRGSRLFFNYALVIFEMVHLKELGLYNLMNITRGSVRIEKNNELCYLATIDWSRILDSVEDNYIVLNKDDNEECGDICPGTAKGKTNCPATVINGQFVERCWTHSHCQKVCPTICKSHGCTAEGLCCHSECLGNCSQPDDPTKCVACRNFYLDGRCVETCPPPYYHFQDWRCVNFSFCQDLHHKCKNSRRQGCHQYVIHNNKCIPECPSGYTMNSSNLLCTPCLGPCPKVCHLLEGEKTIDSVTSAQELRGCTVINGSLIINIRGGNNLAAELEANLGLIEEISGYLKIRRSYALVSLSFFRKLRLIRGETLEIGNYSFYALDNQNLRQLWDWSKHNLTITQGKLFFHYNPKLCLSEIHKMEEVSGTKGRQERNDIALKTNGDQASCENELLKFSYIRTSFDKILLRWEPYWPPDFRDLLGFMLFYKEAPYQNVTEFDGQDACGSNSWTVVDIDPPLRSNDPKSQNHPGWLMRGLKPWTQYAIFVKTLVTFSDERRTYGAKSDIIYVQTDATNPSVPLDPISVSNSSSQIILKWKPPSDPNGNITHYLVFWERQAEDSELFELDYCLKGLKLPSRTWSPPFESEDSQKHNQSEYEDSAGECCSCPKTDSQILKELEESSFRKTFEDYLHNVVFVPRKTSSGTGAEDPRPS
Insulin receptor, sequence (P06213 763-1382 limits assumed): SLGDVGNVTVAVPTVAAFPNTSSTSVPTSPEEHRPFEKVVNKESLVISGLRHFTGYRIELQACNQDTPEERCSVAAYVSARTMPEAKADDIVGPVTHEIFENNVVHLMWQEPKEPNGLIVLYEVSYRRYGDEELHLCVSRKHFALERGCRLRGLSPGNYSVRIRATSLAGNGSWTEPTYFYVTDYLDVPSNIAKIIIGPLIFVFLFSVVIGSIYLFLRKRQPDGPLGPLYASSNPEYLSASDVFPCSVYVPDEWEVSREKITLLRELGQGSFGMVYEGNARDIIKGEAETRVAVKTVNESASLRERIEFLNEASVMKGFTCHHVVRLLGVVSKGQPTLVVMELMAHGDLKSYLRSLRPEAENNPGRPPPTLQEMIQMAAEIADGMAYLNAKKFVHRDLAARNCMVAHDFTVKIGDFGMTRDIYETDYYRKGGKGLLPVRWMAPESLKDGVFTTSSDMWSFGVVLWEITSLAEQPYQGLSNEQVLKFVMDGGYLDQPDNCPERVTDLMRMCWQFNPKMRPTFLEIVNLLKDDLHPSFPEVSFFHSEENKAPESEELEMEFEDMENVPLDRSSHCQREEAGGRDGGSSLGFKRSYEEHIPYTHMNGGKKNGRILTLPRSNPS

Row | Compound | pIC50 [1] | other results
1 | CN1CCN(c2ccc(Nc3ncc4ccn(-c5cccnc5)c4n3)cc2)CC1 | 5.85 | –
2 | c1cc(N2CCOCC2)ccc1Nc1ncc2ccn(C3CCCCC3)c2n1 | 6.22 | –
3 | O=S1(=O)CCN(c2ccc(Nc3ncc4ccn(C5CCCCC5)c4n3)cc2)CC1 | 6.00 | –
4 | CN1CCN(c2ccc(Nc3ncc4ccn(C5Cc6ccccc6C5)c4n3)cc2)CC1 | 5.68 | –
5 | CN1CCN(c2ccc(Nc3ncc4ccn(-c5cccc(S(C)(=O)=O)c5)c4n3)cc2)CC1 | 5.70 | –

Compounds with a higher pIC50 [1], results first:

Row | pIC50 [1] | Compound | other results
6 | 6.47 | COc1cccc(-n2ccc3cnc(Nc4ccc(N5CCN(C)CC5)cc4)nc32)c1 | –
7 | 7.51 | CN1CCN(c2ccc(Nc3ncc4ccn(C5CCCCC5)c4n3)cc2)CC1 | pIC50 [2]: 6.15; pIC50 [3]: 5.80; pIC50 [4]: 5.82; pIC50 [5]: 7.51; pIC50 (Insulin receptor): 6.00; pIC50 [6]: 6.80; IC50 [7]: 0.1 µM; pIC50 [8]: 6.54; pIC50 [9]: 7.33
8 | 6.46 | O=C(O)Cc1cccc(Nc2ncc3ccn(C4CCCCC4)c3n2)c1 | –
9 | 7.54 | CN1CCN(c2ccc(Nc3ncc4ccn(C5CC6CCC5C6)c4n3)cc2)CC1 (centres undefined) | –
10 | 6.96 | COCCN1CCN(c2ccc(Nc3ncc4ccn(C5CCCCC5)c4n3)cc2)CC1 | –
